Measured values reported in ChEMBL document CHEMBL3632540, “Ynamide Click chemistry in development of triazole VEGFR2 TK modulators” (Eur J Med Chem, 2015).
pIC50: −log10 of the molar value.

What was measured:
[1] = target: Vascular endothelial growth factor receptor 2 (Homo sapiens, UniProt P35968); experiment: Inhibition of GST-tagged human recombinant VEGFR2 kinase expressed in Sf9 insect cells by radiometric protein kinase assay; conditions: for IC50: sf9; for pIC50: read-out: IC50
How it was run: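 Human VEGFR2 kinase made as GST fusion in Sf9 cells, purified on GSH-agarose, purity checked by SDS-PAGE/silver stain, identity confirmed by mass spectrometry.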

[2] = Cytotoxicity against human Mahlavu cells incubated for 72 hrs by SRB assay; assay type: functional, cell-based
How it was run: (§1)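 HCC lines kept in DMEM with 10% FBS, L-glutamine, nonessential amino acids and penicillin/streptomycin at 37 °C, 5% CO2, STR-authenticated. Seeded at 2000 cells/well (Huh7) or 1000 cells/well (Mahlavu); serial dilutions added 24 h later, DMSO control. After 72 h, TCA-fixed, SRB-stained, dye solubilized in 10 mM Tris base, A515 read. Triplicates, normalized to DMSO.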

[3] = Cytotoxicity against human HuH7 cells incubated for 72 hrs by SRB assay; assay type: functional, cell-based, Huh-7; conditions: for pIC50: Homo sapiens, Huh-7, 72 h, read-out: IC50; how it was run: as §1

Chain of Vascular endothelial growth factor receptor 2 (P35968 whole entry, the tested form may be a part): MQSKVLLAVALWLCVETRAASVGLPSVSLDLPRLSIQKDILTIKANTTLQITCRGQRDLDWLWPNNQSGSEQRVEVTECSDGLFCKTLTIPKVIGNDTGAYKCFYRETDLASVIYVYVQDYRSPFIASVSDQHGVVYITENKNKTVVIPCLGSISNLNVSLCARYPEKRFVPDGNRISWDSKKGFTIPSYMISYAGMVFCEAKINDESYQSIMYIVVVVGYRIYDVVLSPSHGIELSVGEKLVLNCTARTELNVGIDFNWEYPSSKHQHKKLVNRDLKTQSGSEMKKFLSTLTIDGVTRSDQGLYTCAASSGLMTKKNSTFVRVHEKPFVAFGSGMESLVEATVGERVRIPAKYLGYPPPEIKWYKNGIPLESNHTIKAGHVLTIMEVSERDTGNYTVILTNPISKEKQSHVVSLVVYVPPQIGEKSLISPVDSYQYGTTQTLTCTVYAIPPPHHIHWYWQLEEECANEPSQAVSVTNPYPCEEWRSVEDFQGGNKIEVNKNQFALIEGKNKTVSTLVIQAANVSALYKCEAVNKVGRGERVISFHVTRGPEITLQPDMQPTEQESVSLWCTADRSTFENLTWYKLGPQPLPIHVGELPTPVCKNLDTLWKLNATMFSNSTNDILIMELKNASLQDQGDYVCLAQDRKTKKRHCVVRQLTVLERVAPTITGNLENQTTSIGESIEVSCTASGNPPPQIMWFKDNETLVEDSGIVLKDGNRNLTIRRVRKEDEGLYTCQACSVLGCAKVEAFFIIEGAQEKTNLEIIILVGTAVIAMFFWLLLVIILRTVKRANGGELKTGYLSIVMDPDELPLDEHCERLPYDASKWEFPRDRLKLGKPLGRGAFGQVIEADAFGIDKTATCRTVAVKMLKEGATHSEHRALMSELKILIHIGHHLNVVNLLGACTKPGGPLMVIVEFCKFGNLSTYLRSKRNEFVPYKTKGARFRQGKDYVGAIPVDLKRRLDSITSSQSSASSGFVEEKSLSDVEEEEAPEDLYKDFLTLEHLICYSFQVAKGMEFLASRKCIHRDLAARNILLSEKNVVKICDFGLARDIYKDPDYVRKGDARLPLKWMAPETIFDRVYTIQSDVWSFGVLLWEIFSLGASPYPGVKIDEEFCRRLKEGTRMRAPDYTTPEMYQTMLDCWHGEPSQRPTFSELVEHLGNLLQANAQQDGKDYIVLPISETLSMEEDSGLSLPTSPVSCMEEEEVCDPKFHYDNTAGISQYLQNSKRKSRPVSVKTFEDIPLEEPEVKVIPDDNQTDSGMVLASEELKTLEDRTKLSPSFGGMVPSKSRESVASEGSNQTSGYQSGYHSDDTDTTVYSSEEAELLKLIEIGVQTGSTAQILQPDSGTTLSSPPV

SMILES	IC50 [1]	pIC50 [2]	pIC50 [3]	pIC50 [1]	IC50 ([3]; huh-7)
CCS(=O)(=O)c1ccc(OC)c(Nc2cn(-c3ccc(O)c(-c4cccnc4)c3)nn2)c1	Not Active	–	–	–	–
CCS(=O)(=O)c1ccc(OC)c(Nc2cn(-c3cc(-c4ccccc4)nc(-c4ccccc4)n3)nn2)c1	Not Active	–	–	–	–
CCS(=O)(=O)c1ccc(OC)c(Nc2cn(-c3cccc(-c4cccnc4)c3)nn2)c1	–	4.93	4.89	< 4.00	–
CCS(=O)(=O)c1ccc(OC)c(Nc2cn(-c3ccc(O)c(-c4ccccn4)c3)nn2)c1	–	4.86	4.75	5.16	–
CCS(=O)(=O)c1ccc(OC)c(Nc2cn(-c3ccc(O)c(-c4cc[nH]c4)c3)nn2)c1	–	4.92	4.73	4.40	–
CCS(=O)(=O)c1ccc(OC)c(Nc2cn(-c3ccc(NC(N)=O)c(-c4cccc5ccccc45)c3)nn2)c1	–	4.55	–	< 4.00	Not Active
CCS(=O)(=O)c1ccc(OC)c(Nc2cn(-c3cccc(-c4ccccn4)c3)nn2)c1	–	–	–	4.38	–
